Reference: ChEMBL document CHEMBL1130345, “A technetium-99m SPECT imaging agent which targets the dopamine transporter in primate brain” (J Med Chem, 1997)
Several values for one entry are separate records, joined by “and”; a condition that tells them apart may be missing. Equal entries are not always repeated.

Assays:
[1] = target: Sodium-dependent serotonin transporter; experiment: Inhibition of [3H]- citalopram binding to serotonin transporter of Cynomolgus monkey caudate-putamen; assay type: tissue-based
How it was run: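 Caudate-putamen membranes (washed in 50 mM Tris-HCl pH 7.4, 3800g spins) incubated at 4 mg original wet tissue/mL with 1 nM [3H]citalopram and 7–14 competitor concentrations in 50 mM Tris-HCl/100 mM NaCl pH 7.4, 2 h at 0–4 °C. Filtered on polyethylenimine-soaked GF/B filters, scintillation counting. Nonspecific binding defined with 1 μM fluoxetine. IC50 computed by EBDA; independent experiments in triplicate.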

[2] = species: Macaca fascicularis; experiment: Relative affinity for dopamine and serotonin transporters
[3] = target: Sodium-dependent dopamine transporter (Macaca fascicularis, UniProt Q9GJT6); experiment: Inhibition of [3H]WIN-35428 binding to dopamine transporter using of Cynomolgus monkey caudate-putamen; assay type: tissue-based
How it was run: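 Caudate-putamen membranes (washed in 50 mM Tris-HCl pH 7.4, 3800g spins) incubated at 4 mg original wet tissue/mL with 0.3 nM [3H]WIN35,428 and 7–14 competitor concentrations in 50 mM Tris-HCl/100 mM NaCl pH 7.4, 2 h at 0–4 °C. Filtered on BSA-soaked GF/B filters, scintillation counting. Nonspecific binding defined with 30 μM (–)-cocaine. IC50 computed by EBDA; independent experiments in triplicate.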

Chain of Sodium-dependent dopamine transporter (Q9GJT6 whole entry): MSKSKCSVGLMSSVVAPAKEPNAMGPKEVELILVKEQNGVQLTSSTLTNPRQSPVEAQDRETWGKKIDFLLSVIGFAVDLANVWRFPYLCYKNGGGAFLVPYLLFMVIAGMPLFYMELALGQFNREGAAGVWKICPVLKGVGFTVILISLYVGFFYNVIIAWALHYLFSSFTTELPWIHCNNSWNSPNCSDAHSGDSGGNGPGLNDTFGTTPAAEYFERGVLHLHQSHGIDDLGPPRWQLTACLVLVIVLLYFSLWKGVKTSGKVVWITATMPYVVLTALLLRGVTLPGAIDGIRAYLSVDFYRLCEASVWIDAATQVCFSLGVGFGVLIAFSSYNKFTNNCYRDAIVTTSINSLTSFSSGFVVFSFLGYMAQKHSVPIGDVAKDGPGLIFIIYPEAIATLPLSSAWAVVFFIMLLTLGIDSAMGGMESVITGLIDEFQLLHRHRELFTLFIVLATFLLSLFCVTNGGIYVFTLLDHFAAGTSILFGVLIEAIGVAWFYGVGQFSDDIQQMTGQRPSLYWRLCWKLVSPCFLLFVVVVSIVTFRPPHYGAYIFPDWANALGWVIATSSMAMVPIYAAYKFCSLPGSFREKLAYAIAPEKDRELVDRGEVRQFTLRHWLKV

Row | Compound | IC50 [1] [nM] | Ratio [2] | IC50 [3]
1 | COC(=O)[C@@H]1C2CCC(C[C@@H]1OC(c1ccc(F)cc1)c1ccc(F)cc1)N2Cc1ccccc1 (stereo not given in full) | 4970 | – | –
2 | [N-[2-[(3'-N'-PROPYL-3''ALPHA-(BIS(4-FLUORORPHENYL)METHOXY)TROPANE-2''BETA-CARBOXYLIC ACID METHYL ESTER)(2-MERCAPTOETHYL)AMINO]ACETYL]-2-AMINOETHANETHIOLATO]RHENIUM(V) OXIDE (DIASTEREOMERIC MIX) [listing 1 of 2 here] | – | 90 | –
3 | COC(=O)C1C(c2ccc(F)cc2)CC2CCC1N2Cc1ccccc1 (stereo not given) | 1070 | 18 | 58.9 nM
4 | [N-[2-[(3'-N'-PROPYL-3''ALPHA-(BIS(4-FLUORORPHENYL)METHOXY)TROPANE-2''BETA-CARBOXYLIC ACID METHYL ESTER)(2-MERCAPTOETHYL)AMINO]ACETYL]-2-AMINOETHANETHIOLATO]RHENIUM(V) OXIDE (DIASTEREOMERIC MIX) [listing 2 of 2 here] | – | – | 482 nM and 616 nM and 343 nM
5 | COC(=O)C1C(c2ccc(F)cc2)CC2CCC1N2CCCc1ccccc1 (stereo not given) | 133 | 95 | 1.4 nM
6 | COC(=O)[C@@H]1C2CCC(C[C@@H]1OC(c1ccc(F)cc1)c1ccc(F)cc1)N2CCCCCc1ccccc1 (stereo not given in full) | 550 | 6 | –
7 | COC(=O)C1C(c2ccc(F)cc2)CC2CCC1N2CCCCCc1ccccc1 (stereo not given) | 49.9 | 15 | 3.4 nM
8 | COC(=O)[C@@H]1C2CCC(C[C@@H]1OC(c1ccc(F)cc1)c1ccc(F)cc1)N2CCCc1ccccc1 (stereo not given in full) | 19.7 | – | –
